Experimental data taken from ChEMBL document CHEMBL3352644, “Selenadiazole derivatives as potent thioredoxin reductase inhibitors that enhance the radiosensitivity of cancer cells” (Eur J Med Chem, 2014).
In brackets after ≈: the same amount, converted by molar mass. Activity calls are given as the source filed them. The calls are words filed in the database; no cut-off is given here.

Tests used:
A-375 [1] = test: Cytotoxicity against human A375 cells after 18 hrs by MTT assay; type: functional, cell-based; details: A-375, 18 h
Procedure, shortened: (§1)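 A375 cells (DMEM, 10% FBS, 37 °C, 5% CO2) seeded at 4 × 10⁴ cells/well and grown to 70–80% confluence. Treated with 0, 1, 2, 4, 8, 16 or 32 µg/ml for 6 h, then given 0 or 8 Gy X-ray (linear accelerator, 1.5 Gy/min), then 12 h more at 37 °C. MTT 4 h, formazan dissolved in DMSO, read at 570 nm; % of control; three repeats.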

A-375 [2] = test: Cytotoxicity against human A375 cells incubated for 6 hrs followed by irradiation with 8 Gy X-ray at 37 degC for 12 hrs by MTT assay; type: functional, cell-based; details: A-375, light or radiation study; procedure, shortened: as §1
A-375 [3] = test: Induction of cell shrinkage in human A375 cells incubated for 6 hrs followed by irradiation with 8 Gy X-ray at 37 degC for 12 hrs by microscopy; type: functional, cell-based
Procedure, shortened: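 A375 cells in DMEM with 10% FBS, 37 °C, 5% CO2. Pretreated with agent 6 h, then 0 or 8 Gy X-ray from a linear accelerator at 1.5 Gy/min, room temperature. Incubated a further 12 h; morphology imaged.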

A-375 [4] = test: Induction of cell morphological changes in human A375 cells incubated for 6 hrs followed by irradiation with 8 Gy X-ray at 37 degC for 12 hrs by microscopy; type: functional, cell-based
A-375 [5] = test: Induction of ROS generation in human A375 cells at 8 ug/mL […] by DCF and DHE dye based fluorescence assay; type: functional, cell-based
A-375 [6] = test: Induction of ROS generation in human A375 cells at 16 ug/mL […] by DCF and DHE dye based fluorescence assay; type: functional, cell-based
A-375 [7] = test: Induction of ROS generation in human A375 cells at 8 ug/mL incubated for 6 hrs followed by irradiation with 8 Gy X-ray at 37 degC for 12 hrs by DCF and DHE dye based fluorescence assay; type: functional, cell-based
Procedure, shortened: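 A375 cells (4 × 10⁴/well) cultured 24 h, then treated 6 h at 8 or 16 µg/ml or at 2 or 4 µg/ml, and given 0 or 8 Gy X-ray. Loaded with H₂DCF or DHE for 30 min at 37 °C in the dark. Fluorescence read at 485/535 nm (DCF) or 480/610 nm (DHE); % of control.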

A-375 [8] = test: Induction of apoptosis in human A375 cells assessed as accumulation at subG1 phase at 10 ug/mL incubated for 18 hrs by propidium iodide staining based flow cytometry (reference value: 1.8%); type: functional
Procedure, shortened: (§2)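 A375 cells treated at 10 or 4 µg/ml for 6 h, given 0 or 8 Gy X-ray, then 12 h more. Trypsinized, washed in PBS, fixed overnight in ice-cold 75% ethanol at −20 °C. Stained with propidium iodide, 30 min at 37 °C in the dark; DNA content and sub-G1 population read by flow cytometry.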

A-375 [9] = test: Induction of cell cycle arrest in human A375 cells assessed as accumulation at S phase at 10 ug/mL incubated for 18 hrs by propidium iodide staining based flow cytometry (reference value: 37.2%); type: functional; procedure, shortened: as §2
A-375 [10] = test: Induction of cell cycle arrest in human A375 cells assessed as accumulation at G1/G0 phase at 10 ug/mL incubated for 18 hrs by propidium iodide staining based flow cytometry (reference value: 48.9%); type: functional; procedure, shortened: as §2
A-375 [11] = test: Induction of cell cycle arrest in human A375 cells assessed as accumulation at G2/M phase at 10 ug/mL incubated for 18 hrs by propidium iodide staining based flow cytometry (reference value: 13.9%); type: functional; procedure, shortened: as §2
A-375 [12] = test: Induction of apoptosis in human A375 cells assessed as accumulation at subG1 phase at 10 ug/mL incubated for 6 hrs followed by irradiation with 8 Gy X-ray at 37 degC for 12 hrs by propidium iodide staining based flow cytometry (reference value: 2.3%); type: functional; procedure, shortened: as §2
A-375 [13] = test: Induction of cell cycle arrest in human A375 cells assessed as accumulation at G1/G0 phase at 10 ug/mL incubated for 6 hrs followed by irradiation with 8 Gy X-ray at 37 degC for 12 hrs by propidium iodide staining based flow cytometry (reference value: 44.9%); type: functional; procedure, shortened: as §2
A-375 [14] = test: Induction of cell cycle arrest in human A375 cells assessed as accumulation at S phase at 10 ug/mL incubated for 6 hrs followed by irradiation with 8 Gy X-ray at 37 degC for 12 hrs by propidium iodide staining based flow cytometry (reference value: 7.9%); type: functional; procedure, shortened: as §2
A-375 [15] = test: Induction of cell cycle arrest in human A375 cells assessed as accumulation at G2/M phase at 10 ug/mL incubated for 6 hrs followed by irradiation with 8 Gy X-ray at 37 degC for 12 hrs by propidium iodide staining based flow cytometry (reference value: 47.2%); type: functional; procedure, shortened: as §2
A-375 [16] = test: Induction of ROS generation in human A375 cells at 16 ug/mL incubated for 6 hrs followed by irradiation with 8 Gy X-ray at 37 degC for 12 hrs by DCF and DHE dye based fluorescence assay

Compound	IC50 (A-375 [1])	IC50 (A-375 [2])	Activity (A-375 [3])	Activity (A-375 [4])	Activity (A-375 [5])	Activity (A-375 [6])	Activity (A-375 [7])	Activity (A-375 [8])	Activity (A-375 [9])	Activity (A-375 [10])	Activity (A-375 [11])	Activity (A-375 [12])	Activity (A-375 [13])	Activity (A-375 [14])	Activity (A-375 [15])	Activity (A-375 [16])
COc1cc(Cn2c(-c3cc(OC)c(OC)c(OC)c3)nc3cc(-c4ccc5n[se]nc5c4)ccc32)cc(OC)c1OC	28.3 µg/mL (≈ 43.8 µM)	9.2 µg/mL (≈ 14.3 µM)	Active	Active												
COc1cc(Cn2c(-c3cc(OC)c(OC)c(OC)c3)nc3ccc(-c4ccc5n[se]nc5c4)cc32)cc(OC)c1OC	26.4 µg/mL (≈ 40.9 µM)	8 µg/mL (≈ 12.4 µM)	Active	Active	Active	Active	Active	11.7%	21.3%	69.3%	9.4%	57.6%	60.5%	36.8%	2.7%	Active
